Measured values published in ChEMBL document CHEMBL4325893, “Synthesis and antibacterial profiles of targeted triclosan derivatives” (2019).
≈ marks a conversion by molar mass, not a printed value.

Assays:
[1] = test system: Staphylococcus aureus; assay: Antibacterial activity against Staphylococcus aureus OCC 106 after 18 hrs; type: functional; settings: OCC 106, 18 h
Outline: (§1)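 Broth microdilution in Nutrient Broth No. 2; stocks in ethanol diluted to 0.01–128 µg/ml (triclosan) or 0.25–256 µg/ml (glycosides). Overnight 37 °C NB2 cultures diluted 1 in 10^4 in saline and added to the dilutions. Incubation at 37 °C with agitation, OD read every 15 min; MIC is the lowest concentration preventing any OD rise after 18 h.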

[2] = test system: Aeromonas hydrophila; assay: Antibacterial activity against Aeromonas hydrophila OCC 778 after 18 hrs; type: functional; settings: OCC 778, 18 h; outline: as §1
[3] = test system: Escherichia coli; assay: Antibacterial activity against Escherichia coli ATCC 25922 after 18 hrs; type: functional; settings: ATCC 25922, 18 h; outline: as §1
[4] = test system: Staphylococcus aureus; assay: Antibacterial activity against Staphylococcus aureus ATCC 29213 after 18 hrs; type: functional; settings: ATCC 29213, 18 h; outline: as §1
[5] = test system: Staphylococcus epidermidis; assay: Antibacterial activity against Staphylococcus epidermidis 155 after 18 hrs; type: functional; settings: Staphylococcus epidermidis, 155, 18 h; outline: as §1
[6] = test system: Salmonella enterica subsp. enterica serovar Abony; assay: Antibacterial activity against Salmonella enterica subspecies enterica serotype Abony NCTC 6017 after 18 hrs; type: functional; settings: NCTC 6017, 18 h; outline: as §1
[7] = test system: Streptococcus pyogenes; assay: Antibacterial activity against Streptococcus pyogenes ATCC 19615 after 18 hrs; type: functional; settings: ATCC 19615, 18 h
Outline: (§2)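 Broth microdilution in Nutrient Broth No. 2. Ethanol stocks were diluted in broth to 0.01–128 µg/ml for triclosan and 0.25–256 µg/ml for glycosides. Overnight 37°C NB2 cultures were diluted 1 in 10^4 in saline and added to the wells. Plates were incubated at 37°C with OD read every 15 min after agitation. MIC was the lowest concentration giving no OD increase at 18 h.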

[8] = test system: Citrobacter freundii; assay: Antibacterial activity against Citrobacter freundii 8090 after 18 hrs; type: functional; settings: Citrobacter freundii, 8090, 18 h; outline: as §1
[9] = Antibacterial activity against Salmonella enterica subspecies enterica serotype Poona NCTC 4840 after 18 hrs; type: functional, Salmonella enterica subsp. enterica serovar Poona; settings: NCTC 4840, 18 h; outline: as §1
[10] = test system: Escherichia coli; assay: Antibacterial activity against Escherichia coli 700728 after 18 hrs; type: functional; settings: Escherichia coli, 700728, 18 h; outline: as §1
[11] = test system: Escherichia coli; assay: Antibacterial activity against Escherichia coli ATCC 11775 after 18 hrs; type: functional; outline: as §1
[12] = test system: Escherichia hermannii; assay: Antibacterial activity against Escherichia hermannii 33650 after 18 hrs; type: functional; settings: Atlantibacter hermannii, 33650, 18 h; outline: as §1
[13] = test system: Cronobacter sakazakii; assay: Antibacterial activity against Cronobacter sakazakii 29544 after 18 hrs; type: functional; settings: Cronobacter sakazakii, 29544, 18 h; outline: as §1
[14] = test system: Streptococcus viridans; assay: Antibacterial activity against Streptococcus viridans OCC 234 after 18 hrs; type: functional; settings: OCC 234, 18 h; outline: as §2
[15] = test system: Staphylococcus epidermidis; assay: Antibacterial activity against Staphylococcus epidermidis ATCC 14990 after 18 hrs; type: functional; settings: ATCC 14990, 18 h; outline: as §1
[16] = test system: Hafnia alvei; assay: Antibacterial activity against Hafnia alvei 13337 after 18 hrs; type: functional; settings: Hafnia alvei, 13337, 18 h; outline: as §1
[17] = Antibacterial activity against Salmonella enterica subspecies enterica serotype Pullorum OCC 273 after 18 hrs; type: functional, Salmonella enterica subsp. enterica serovar Pullorum; settings: OCC 273, 18 h; outline: as §1
[18] = test system: Enterococcus faecalis; assay: Antibacterial activity against Enterococcus faecalis ATCC 29212 after 18 hrs; type: functional; settings: ATCC 29212, 18 h; outline: as §1
[19] = test system: Pseudomonas aeruginosa; assay: Antibacterial activity against Pseudomonas aeruginosa ATCC 27853 after 18 hrs; type: functional; settings: ATCC 27853, 18 h; outline: as §1
[20] = test system: Enterococcus faecium; assay: Antibacterial activity against Enterococcus faecium ATCC 19434 after 18 hrs; type: functional; settings: ATCC 19434, 18 h; outline: as §1
[21] = test system: Staphylococcus aureus; assay: Antibacterial activity against Staphylococcus aureus ATCC 6538P after 18 hrs; type: functional; outline: as §1
[22] = Antibacterial activity against Salmonella enterica subspecies enterica serotype Indiana OCC 597 after 18 hrs; type: functional, Salmonella enterica subsp. enterica serovar Indiana; settings: OCC 597, 18 h; outline: as §1
[23] = test system: Enterococcus faecalis; assay: Antibacterial activity against Enterococcus faecalis ATCC 33186 after 18 hrs; type: functional; settings: ATCC 33186, 18 h; outline: as §1
[24] = test system: Streptococcus pneumoniae; assay: Antibacterial activity against Streptococcus pneumoniae ATCC 49619 after 18 hrs; type: functional; settings: ATCC 49619, 18 h; outline: as §2
[25] = test system: Escherichia coli; assay: Antibacterial activity against Escherichia coli ATCC 35218 after 18 hrs; type: functional; settings: ATCC 35218, 18 h; outline: as §1
[26] = test system: Klebsiella pneumoniae; assay: Antibacterial activity against Klebsiella pneumoniae ATCC 10031 after 18 hrs; type: functional; settings: ATCC 10031, 18 h; outline: as §1
[27] = Antibacterial activity against Salmonella enterica subspecies enterica serotype Nottingham NCTC 7832 after 18 hrs; type: functional, Salmonella enterica subsp. enterica serovar Nottingham; settings: NCTC 7832, 18 h; outline: as §1
[28] = test system: Citrobacter freundii; assay: Antibacterial activity against Citrobacter freundii OCC 851 after 18 hrs; type: functional; settings: OCC 851, 18 h; outline: as §1
[29] = test system: Salmonella enteritidis; assay: Antibacterial activity against Salmonella enterica subspecies enterica serotype Enteritidis 13076 after 18 hrs; type: functional, Salmonella enterica subsp. enterica serovar Enteritidis; settings: Salmonella enterica, 13076, 18 h; outline: as §1

- MIC [1]: 4 to 8 µg/mL (≈ 8.86 to 17.7 µM)
- MIC [2]: > 256 µg/mL
- MIC [3]: 8 to 64 µg/mL (≈ 17.7 to 142 µM)
- MIC [4]: 4 to 8 µg/mL (≈ 8.86 to 17.7 µM)
- MIC [5]: 8 to 16 µg/mL (≈ 17.7 to 35.4 µM)
- MIC [6]: 16 to 32 µg/mL (≈ 35.4 to 70.8 µM)
- MIC [7]: 32 µg/mL (≈ 70.8 µM)
- MIC [8]: 64 µg/mL (≈ 142 µM)
- MIC [9]: 16 to 32 µg/mL (≈ 35.4 to 70.8 µM)
- MIC [10]: 8 to 64 µg/mL (≈ 17.7 to 142 µM)
- MIC [11]: 8 to 64 µg/mL (≈ 17.7 to 142 µM)
- MIC [12]: 16 µg/mL (≈ 35.4 µM)
- MIC [13]: 64 µg/mL (≈ 142 µM)
- MIC [14]: 256 µg/mL (≈ 567 µM)
- MIC [15]: 8 to 16 µg/mL (≈ 17.7 to 35.4 µM)
- MIC [16]: 4 µg/mL (≈ 8.86 µM)
- MIC [17]: 16 to 32 µg/mL (≈ 35.4 to 70.8 µM)
- MIC [18]: 16 µg/mL (≈ 35.4 µM)
- MIC [19]: > 256 µg/mL
- MIC [20]: > 256 µg/mL
- MIC [21]: 4 to 8 µg/mL (≈ 8.86 to 17.7 µM)
- MIC [22]: 16 to 32 µg/mL (≈ 35.4 to 70.8 µM)
- MIC [23]: 16 µg/mL (≈ 35.4 µM)
- MIC [24]: 128 µg/mL (≈ 283 µM)
- MIC [25]: 8 to 64 µg/mL (≈ 17.7 to 142 µM)
- MIC [26]: 0.5 µg/mL (≈ 1.11 µM)
- MIC [27]: 16 to 32 µg/mL (≈ 35.4 to 70.8 µM)
- MIC [28]: 64 µg/mL (≈ 142 µM)
- MIC [29]: 16 to 32 µg/mL (≈ 35.4 to 70.8 µM)
Structure (SMILES): OC[C@H]1O[C@@H](Oc2cc(Cl)ccc2Oc2ccc(Cl)cc2Cl)[C@H](O)[C@@H](O)[C@@H]1O
